Results published in paper PMC11376197 (Chemical Science, 2024).

Experiments:
Experiment in all cases: Cell viability assay
[1] = system: A2780 (cisplatin-sensitive ovarian cancer cells); format: cell-based, human; conditions: read-out: IC50 A2780; 96 h of incubation
Summary of the method: (§1)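 Cell lines were exposed to test compounds for 96 h, with cisplatin as a reference. Complexes came from DMSO stocks and cisplatin from water stocks. Antiproliferative activity is expressed as IC50.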

[2] = system: OVCAR-3 (high-grade serous ovarian cancer cells); format: cell-based, human; conditions: read-out: IC50 OVCAR-3; 96 h of incubation
Summary of the method: as §1

[3] = system: HCT116 (colon cancer cells); format: cell-based, human; conditions: read-out: IC50 HCT116; 96 h of incubation
Summary of the method: as §1

[4] = system: MRC-5 (non-cancerous lung fibroblasts); format: cell-based; conditions: read-out: IC50 MRC-5; 96 h of incubation
Summary of the method: as §1

Which IC50 [1] does the source give for `N.N.[Cl][Pt][Cl]` [Cisplatin] here?
The IC50 was 600 ± 200 nM.

And the IC50 [2]?
The IC50 was 3100 ± 200 nM.

What about the IC50 [3] of the same compound?
The IC50 was 7900 ± 800 nM.

And the IC50 [4]?
Its IC50 is 2000 ± 1000 nM.
